Laboratory results from PMC9303693 (Journal of Clinical Pharmacology, 2022).
Where “and” joins values, the source holds several entries; their conditions need not be identical. Identical values can stand only once. Like-named read-outs stand apart in the source and are kept apart here. Marks after values point to notes of the source that are not given here. Each block holds one molecule with its values, some of them ahead of it.

Assays:
[1] = format: in vivo, human; conditions: for CL/F / Vd/F: acalabrutinib; for AUC: AUC0‐inf; for Vd/F: Vz/F; for half-life: t1/2, total plasma acalabrutinib; for Tmax: median (minimum, maximum)
human plasma [2] = assay: Plasma protein binding in study 2 subjects; format: in vitro ADME
Method in brief: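 Severe hepatic impairment and matched control subjects received a single oral 50-mg dose of the test compound after an overnight fast. Blood (4 mL) was drawn on day 1 at 0.863, 1.75 and 6.5 h post-dose. Binding of parent and active metabolite in the plasma was assessed by ultracentrifugation to estimate the unbound fraction.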

[3] = cited from earlier work
BTK = conditions: cited from earlier work
human plasma [4] = assay: In vitro protein binding in human plasma; format: in vitro ADME; conditions: for in vitro protein binding: human plasma
[5] = Urinary excretion and renal clearance after a single 50-mg dose; format: in vivo, human; conditions: for mean renal clearance: ACP-5862; for CL renal: human, urine, oral, 50 mg, mean renal clearance
Method in brief: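 In study 2, a single oral 50-mg capsule was taken with ≈240 mL water after an overnight fast. Urine was collected predose, 0–4 h and 4–24 h post-dose and pooled per interval for each subject. Analytes were quantified by validated LC-MS/MS with deuterated internal standards over a nominal urine range of 5 to 5000 ng/mL.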

human serum albumin = human serum albumin (Homo sapiens, UniProt P02768); assay: In vitro protein binding in human serum albumin solution; format: in vitro ADME
human serum albumin, sequence (P02768 25-609): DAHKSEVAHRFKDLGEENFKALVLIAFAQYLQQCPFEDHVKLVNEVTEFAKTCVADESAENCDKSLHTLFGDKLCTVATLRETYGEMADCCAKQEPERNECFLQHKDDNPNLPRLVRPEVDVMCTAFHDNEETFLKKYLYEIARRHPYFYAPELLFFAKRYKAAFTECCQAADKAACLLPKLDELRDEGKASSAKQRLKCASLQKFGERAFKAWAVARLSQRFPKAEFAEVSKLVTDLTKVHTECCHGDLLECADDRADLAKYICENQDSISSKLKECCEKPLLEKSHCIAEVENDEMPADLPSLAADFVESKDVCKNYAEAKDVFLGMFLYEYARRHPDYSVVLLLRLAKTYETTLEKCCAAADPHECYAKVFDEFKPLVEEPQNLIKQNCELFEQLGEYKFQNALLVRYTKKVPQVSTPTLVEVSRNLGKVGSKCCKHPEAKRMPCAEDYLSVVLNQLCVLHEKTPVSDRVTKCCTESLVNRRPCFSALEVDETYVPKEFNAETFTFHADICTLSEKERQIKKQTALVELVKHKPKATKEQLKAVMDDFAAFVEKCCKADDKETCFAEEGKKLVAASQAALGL

[6] = In vitro protein binding in α1-acid glycoprotein solution; format: in vitro ADME; conditions: human
Safety evaluation = format: in vivo, human; conditions: for Number (%) of subjects with TEAEs: single oral 50-mg dose
Method in brief: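 After an overnight fast, subjects took a single oral 50-mg dose as capsules with ≈240 mL water on day 1. AEs were collected until follow-up contact 14 days post-dose. Safety monitoring covered concomitant medications, serial hematology, serum chemistry and urinalysis, vital signs, 12-lead ECGs and physical examinations. Findings were summarized descriptively.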

[7] = In vitro protein binding in human plasma; format: in vitro ADME; conditions: human, plasma
[8] = Earlier clinical studies of acalabrutinib; format: in vivo, human; conditions: 400-mg vs 50-mg dose, healthy subjects (data on file)
[9] = cited from earlier work; remark: listed apart in the source
[10] = ACP-5862/acalabrutinib, study 2, Control (n = 8), arithmetic mean (SD)
[11] = ACP-5862/acalabrutinib, study 2, Severe (n = 8), arithmetic mean (SD)
[12] = ACP-5862, severe hepatic impairment vs control subjects
[13] = plasma ACP-5862, ANOVA, exponentiated LSM, Control, n 8
[14] = plasma ACP-5862, Severe vs normal hepatic function (reference)
[15] = subjects with severe hepatic impairment
[16] = both, human, plasma, po, 50 mg, single oral 50-mg dose, Control (n = 13), arithmetic mean (SD)
[17] = both, human, plasma, po, 50 mg, single oral 50-mg dose, Mild (n = 6), arithmetic mean (SD)
[18] = both, human, plasma, po, 50 mg, single oral 50-mg dose, Moderate (n = 6), arithmetic mean (SD)
[19] = human, plasma, po, 50 mg, single oral 50-mg dose, Severe (n = 8), arithmetic mean (SD)
[20] = plasma acalabrutinib, Mild vs normal hepatic function (reference)
[21] = plasma acalabrutinib, Moderate vs normal hepatic function (reference)
[22] = plasma acalabrutinib, Severe vs normal hepatic function (reference)
[23] = severe hepatic impairment, study 2
[24] = healthy subjects (n = 17), relative to no pretreatment
[25] = healthy subjects, single 400-mg dose
[26] = acalabrutinib, matched normal hepatic function subjects
[27] = acalabrutinib, subjects with severe hepatic impairment

- MR:AUC0‐inf (metabolite‐to‐parent ratio) [1, 10]: 3.59 and 3.6 ± 0.9
- MR:AUC0‐last (metabolite‐to‐parent ratio) [1, 10]: 3.1 ± 0.7
- MR:Cmax (metabolite‐to‐parent ratio) [1, 10]: 1.15 and 1.1 ± 0.4
- MR:AUC0‐last (metabolite‐to‐parent ratio) [1, 11]: 0.6 ± 0.4
- MR:Cmax (metabolite‐to‐parent ratio) [1, 11]: 0.247 and 0.2 ± 0.1
- geometric mean ratio for AUC [1, 12]: 0.9
- geometric mean ratio for Cmax [1, 12]: 1.01
- AUC0‐inf, LS Mean [1, 13]: 0.817 µg·h/mL
- Cmax, LS Mean [1, 13]: 0.1665 µg/mL
- AUC0‐inf, LS Mean ([1]; plasma ACP-5862, ANOVA, exponentiated LSM, Severe, n 6): 0.7822 µg·h/mL
- Cmax, LS Mean ([1]; plasma ACP-5862, ANOVA, exponentiated LSM, Severe, n 8): 0.1687 µg/mL
- AUC0‐inf GMR: Test/Reference [1, 14]: 95.7%
- Cmax GMR: Test/Reference [1, 14]: 101.4%
- mean protein binding (human plasma [2]; healthy matched controls): ≈ 98%
- mean protein binding (human plasma [2]; [15]): ≈ 94%
- in vitro protein binding (human plasma [4]; plasma concentration 1 μM (0.482 μg/mL)): 98.7%
- in vitro protein binding (human plasma [4]; plasma concentration 10 μM (4.82 μg/mL)): 98.6%
- mean renal clearance ([5]; matched control subjects with normal hepatic function): 605.3 mL/h
- mean renal clearance [5, 15]: 692.6 mL/h
- amount of the metabolite excreted in urine ([5]; ACP-5862 after 50-mg acalabrutinib, subjects with severe hepatic impairment): ≈ 0.415 mg
Compound: CC#CC(=O)NCCCC(=O)c1nc(-c2ccc(C(=O)Nc3ccccn3)cc2)c2c(N)nccn12 [ACP‐5862]
- share of total acalabrutinib‐related material in plasma ([3]; human, plasma): > 10%
- potency for BTK inactivation relative to parent acalabrutinib (BTK): ≈ 50%

Compound: CC#CC(=O)N1CCC[C@H]1c1nc(-c2ccc(C(=O)Nc3ccccn3)cc2)c2c(N)nccn12 [Acalabrutinib]
- fraction unbound (human serum albumin): 0.063
- fraction unbound [6]: 0.589
- CL/F ([1]; single oral 50-mg dose, Control (n = 13), arithmetic mean (SD)): 218.1 ± 103.1 ^a L/h
- CL/F ([1]; single oral 50-mg dose, Mild (n = 6), arithmetic mean (SD)): 156.6 ± 91.1 L/h
- CL/F ([1]; single oral 50-mg dose, Moderate (n = 6), arithmetic mean (SD)): 280.8 ± 372.7 L/h
- CL/F ([1]; single oral 50-mg dose, Severe (n = 8), arithmetic mean (SD)): 48.7 ± 30.7 L/h
- CL/F ([1]; single oral 50-mg dose, Severe (n = 8), arithmetic mean (SD), listed as acalabrutinib): 48.7 L/h
- AUC ([1]; both, human, plasma, oral, 50 mg, LS Mean, plasma acalabrutinib, ANOVA, exponentiated LSM, Control, n 13): 0.25 µg·h/mL
- AUC ([1]; both, human, plasma, oral, 50 mg, LS Mean, plasma acalabrutinib, ANOVA, exponentiated LSM, Mild, n 6): 0.366 µg·h/mL
- AUC ([1]; both, human, plasma, oral, 50 mg, LS Mean, plasma acalabrutinib, ANOVA, exponentiated LSM, Moderate, n 6): 0.326 µg·h/mL
- Cmax ([1]; both, human, plasma, oral, 50 mg, Cmax, LS Mean, plasma acalabrutinib, ANOVA, exponentiated LSM, Control, n 14): 0.152 µg/mL
- Cmax ([1]; both, human, plasma, oral, 50 mg, Cmax, LS Mean, plasma acalabrutinib, ANOVA, exponentiated LSM, Mild, n 6): 0.292 µg/mL
- Cmax ([1]; both, human, plasma, oral, 50 mg, Cmax, LS Mean, plasma acalabrutinib, ANOVA, exponentiated LSM, Moderate, n 6): 0.156 µg/mL
- AUC ([1]; both, human, plasma, po, 50 mg, total plasma acalabrutinib, single oral 50-mg dose, Control (n = 13), geometric mean (geometric CV%)): 0.25 µg·h/mL
- AUC ([1]; both, human, plasma, po, 50 mg, total plasma acalabrutinib, single oral 50-mg dose, Mild (n = 6), geometric mean (geometric CV%)): 0.366 µg·h/mL
- AUC ([1]; both, human, plasma, po, 50 mg, total plasma acalabrutinib, single oral 50-mg dose, Moderate (n = 6), geometric mean (geometric CV%)): 0.326 µg·h/mL
- Cmax ([1]; both, human, plasma, po, 50 mg, Cmax, total plasma acalabrutinib, single oral 50-mg dose, fasted, Control, normal hepatic function (n = 14), geometric mean (geometric CV%)): 0.152 µg/mL
- Cmax ([1]; both, human, plasma, po, 50 mg, Cmax, total plasma acalabrutinib, single oral 50-mg dose, fasted, Mild, Child-Pugh class A (n = 6), geometric mean (geometric CV%)): 0.292 µg/mL
- Cmax ([1]; both, human, plasma, po, 50 mg, Cmax, total plasma acalabrutinib, single oral 50-mg dose, fasted, Moderate, Child-Pugh class B (n = 6), geometric mean (geometric CV%)): 0.156 µg/mL
- Vd/F [1, 16]: 722 ± 520 L
- Vd/F [1, 17]: 471 ± 222 L
- Vd/F [1, 18]: 2140 ± 2720 L
- half-life [1, 16]: 2.2 ± 0.8 h
- half-life [1, 17]: 2.3 ± 0.9 h
- half-life [1, 18]: 7.9 ± 12.7 h
- Tmax ([1]; both, human, plasma, po, 50 mg, total plasma acalabrutinib, single oral 50-mg dose, Control (n = 14)): 0.6 h
- Tmax ([1]; both, human, plasma, po, 50 mg, total plasma acalabrutinib, single oral 50-mg dose, Mild (n = 6)): 0.8 h
- Tmax ([1]; both, human, plasma, po, 50 mg, total plasma acalabrutinib, single oral 50-mg dose, Moderate (n = 6)): 1 h
- AUC ([1]; human, plasma, oral, 50 mg, LS Mean, plasma acalabrutinib, ANOVA, exponentiated LSM, Severe, n 8): 1.17 µg·h/mL
- Cmax ([1]; human, plasma, oral, 50 mg, Cmax, LS Mean, plasma acalabrutinib, ANOVA, exponentiated LSM, Severe, n 8): 0.726 µg/mL
- AUC ([1]; human, plasma, po, 50 mg, total plasma acalabrutinib, single oral 50-mg dose, Severe (n = 8), geometric mean (geometric CV%)): 1.17 µg·h/mL
- Cmax ([1]; human, plasma, po, 50 mg, Cmax, total plasma acalabrutinib, single oral 50-mg dose, fasted, Severe, Child-Pugh class C (n = 8), geometric mean (geometric CV%)): 0.726 µg/mL
- Vd/F [1, 19]: 167 ± 70.3 L
- half-life [1, 19]: 2.7 ± 1.1 h
- AUC0‐inf GMR: Test/Reference [1, 20]: 146.2%
- Cmax GMR: Test/Reference [1, 20]: 191.3%
- AUC0‐inf GMR: Test/Reference [1, 21]: 130.5%
- Cmax GMR: Test/Reference [1, 21]: 102.2%
- AUC0‐inf GMR: Test/Reference [1, 22]: 467.3%
- Cmax GMR: Test/Reference [1, 22]: 476.2%
- increase of unbound acalabrutinib AUC0‐last compared with control subjects [1, 23]: 3.6 fold
- increase of unbound acalabrutinib Cmax compared with control subjects [1, 23]: 3.8 fold
- increase of acalabrutinib Cmax compared with control subjects ([1]; single 50-mg dose, mild hepatic impairment): 1.9 fold
- increase of acalabrutinib AUC compared with control subjects ([1]; single 50-mg dose, mild hepatic impairment (Child-Pugh class A)): 1.90 fold
- difference in acalabrutinib Cmax compared with control subjects ([1]; single 50-mg dose, moderate hepatic impairment): did not result in any appreciable difference
- increase of acalabrutinib AUC compared with control subjects ([1]; single 50-mg dose, moderate hepatic impairment (Child-Pugh class B)): 1.48 fold
- Cmax ([1]; total plasma acalabrutinib, single oral 50-mg dose, fasted, Moderate, Child-Pugh class B (n = 6), geometric mean (geometric CV%)): 155.7 (246.9) ng/mL
- AUC0‐inf ([1]; total plasma acalabrutinib, single oral 50-mg dose, Moderate (n = 6), geometric mean (geometric CV%)): 326.4 (177.9) ng • h/mL
- Number (%) of subjects with TEAEs (Safety evaluation; Control (n = 14)): 0
- Number (%) of subjects with TEAEs (Safety evaluation; Mild hepatic impairment (n = 6)): 2 (33)
- Number (%) of subjects with TEAEs (Safety evaluation; Moderate hepatic impairment (n = 6)): 0
- Number (%) of subjects with TEAEs (Safety evaluation; Overall (N = 34)): 3 (9)
- Number (%) of subjects with TEAEs (Safety evaluation; Severe hepatic impairment (n = 8)): 1 (13)
- tolerability (Safety evaluation; single oral dose of 50 mg, healthy subjects and subjects with mild, moderate, or severe hepatic impairment): well tolerated
- deaths, serious AEs, discontinuations due to AEs (Safety evaluation; single oral dose of 50 mg, study 1 and study 2): no deaths, serious AEs, or subject discontinuations due to AEs
- mean elimination t1/2 [3]: ≈ 1 hour
- increase of mean plasma AUC0‐last in the presence of itraconazole [3, 24]: 5.1 fold
- increase of mean plasma Cmax in the presence of itraconazole [3, 24]: 3.9 fold
- mean AUC0‐last [3, 25]: 3.966 µg·h/mL
- mean Cmax [3, 25]: 1.672 µg/mL
- fraction unbound [7]: 0.025
- free fraction (percentage unbound) (human plasma [4]; in humans (plasma)): 2.5%
- clinical margin of safety for the 50‐mg dose, AUC0‐last [8]: ~16 fold
- clinical margin of safety for the 50‐mg dose, Cmax [8]: ≈ 7.5 fold
- renal clearance as share of the systemic clearance [5, 26]: ≈ 0.5%
- renal clearance as share of the apparent systemic clearance [5, 27]: ≈ 1.7%
- CL renal [5, 26]: 21.2 mL/min
- CL renal [5, 27]: 12.9 mL/min
- share of the 50‐mg oral dose excreted in urine ([5]; matched normal hepatic function subjects, 24-hour urine collection interval): ≈ 0.6%
- share of the 50‐mg oral dose excreted in urine [5, 15]: approximately 1.8%

Compound: C=CC(=O)N1CCC[C@@H](n2nc(-c3ccc(Oc4ccccc4)cc3)c3c(N)ncnc32)C1 [ibrutinib]
- mean AUC, fold higher compared with healthy controls ([9]; mild hepatic impairment): 2.7 fold
- mean AUC, fold higher compared with healthy controls ([9]; moderate hepatic impairment): 8.0 fold
- mean AUC, fold higher compared with healthy controls ([9]; severe hepatic impairment): 9.5 fold
